Compound activity (PubChem)
Vif inh: HIV Vif inhibition; HEK293T cells, Vif self-association by quenched fluorescence, imaging, 24 h; inhibition, % at 7.49 µM; 340,000 compounds, 0.35% hits; in the data active = inhibition above about 50%, passing the limit was not always enough; inconclusive = no clear call, values can overlap the other calls; inactive = below about 31%
CAL PDZ FP-1: blocks peptide binding to the human CAL PDZ domain. Q9HD26. purified CAL PDZ, TMR-peptide fluorescence polarization, 1 h. AID 602252. 300,000 compounds, 0.92% hits. inhibition, % at 24.9 µM;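 active = mean inhibition of at least 30% with at least half of replicates also reaching 30%; inconclusive = no clear call, values can overlap the other calls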;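 note: 0% = DMSO neutral control and 100% = excess unlabeled competitor peptide PRC23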
Glyco luc inh: blocks N-linked glycosylation in D54 reporter cells | D54 ERlucT glycosylation luciferase reporter, 24 h; percent of 100 nM tunicamycin response | 360,000 compounds, 0.23% hits | reporter increase, % at 12.5 µM | AID 588692;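 active = mean luciferase reporter signal, scaled so untreated is 0 and the glycosylation-blocking control 100, at or above a set limit in every replicate; inconclusive = mean reaches the limit but not every replicate does; inactive = mean below the limit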;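 note: luciferase carries N-glycosylation sites so blocking glycosylation raises the light; 0% = median of neutral control wells and 100% = median of 100 nM tunicamycin wells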
CAL PDZ FP-2: inhibitors of human CAL PDZ peptide binding; Q9HD26; purified CAL PDZ, TMR-peptide fluorescence polarization, 1 h; inhibition, % at 20 µM; 330,000 compounds, 0.02% hits;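 active = highest replicate inhibition of at least 40%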;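 note: plate controls were DMSO neutral control wells for no effect and unlabeled competitor peptide control wells for full effect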
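Material: tagged CAL PDZ protein CerCALP, purified; buffer or medium: sodium phosphate/NaCl buffer pH 7.4 with TCEP, IgG, Thesit; also added: fluorescent TMR peptide probe; schedule: 1 h incubation at room temperature before polarization reading; technique: fluorescence polarization from S- and P-plane intensities, G-factor corrected; control set: unlabelled peptide and DMSO controls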
CDK5 p35 inh: CDK5/p35 (human) kinase inhibition; Q00535+Q15078; 330,000 compounds, 0.01% hits; Recombinant CDK5/p35, ADP-Glo luminescence, 60 min; inhibition, % at 10 µM;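 active = highest replicate inhibition of at least 50% and at least 75% of replicates reaching 50%; inconclusive = only one of the two criteria met; inactive = both criteria failed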;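 note: plate controls were DMSO neutral control for no effect and GW8510 at 10 µM for full effect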
Target sequence (Q00535 whole entry, looked up): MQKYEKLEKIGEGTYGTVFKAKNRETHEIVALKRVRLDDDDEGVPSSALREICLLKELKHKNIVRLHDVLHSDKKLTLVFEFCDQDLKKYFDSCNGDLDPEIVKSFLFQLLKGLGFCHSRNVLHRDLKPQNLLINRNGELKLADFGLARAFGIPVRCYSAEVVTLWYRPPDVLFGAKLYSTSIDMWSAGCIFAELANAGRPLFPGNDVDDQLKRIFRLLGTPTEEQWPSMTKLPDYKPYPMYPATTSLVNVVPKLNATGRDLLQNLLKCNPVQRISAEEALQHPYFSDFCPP
Target sequence (Q15078 whole entry, looked up): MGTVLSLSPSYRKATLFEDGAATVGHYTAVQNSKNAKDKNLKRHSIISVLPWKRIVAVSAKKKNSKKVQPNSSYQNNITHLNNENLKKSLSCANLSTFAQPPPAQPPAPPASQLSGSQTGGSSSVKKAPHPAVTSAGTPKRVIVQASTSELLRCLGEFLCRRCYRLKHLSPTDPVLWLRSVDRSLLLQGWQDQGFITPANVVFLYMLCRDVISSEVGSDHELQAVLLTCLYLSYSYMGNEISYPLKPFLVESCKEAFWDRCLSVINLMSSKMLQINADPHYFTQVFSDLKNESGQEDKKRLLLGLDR
PvdQ acylase: blocks Pseudomonas aeruginosa PvdQ acylase activity; purified PvdQ acylase, fluorescence plate reader; inhibition, % at 10 µM; 340,000 compounds, 0.063% hits; in the data active = inhibition above about 30%, passing the limit was not always enough; inconclusive = no clear call, values can overlap the other calls;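 note: 0% = vehicle neutral wells and 100% = reference inhibitor wells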
Numbers without * were called inactive; u = inconclusive; x = no result shown; + = active, no number. Sampled rows, rich in hits. Any-hit rate of the full collection: about 1.4%.

SMILES	Vif inh	CAL PDZ FP-1	Glyco luc inh	CAL PDZ FP-2	CDK5 p35 inh	PvdQ acylase
COCc1ccc(C(=O)N(C)C2CCCN(Cc3ccccc3F)C2)o1 (stereo unspecified)	-1	-4	-2	1	2	0
Cc1cc(NCC2CCCO2)n2c(nc3ccccc32)c1C#N (stereo unspecified)	-4	-2	3	-2	-1	-1
Nc1nonc1-c1nc2ccccc2n1Cc1ccc(F)cc1Cl	x	+	1	-2	0	-8
Cc1cccc(/C=N/NC(=O)c2cc(C)nc3ccccc23)n1	-9	151*	7	-1	0	-8
COc1ccc(-c2nnc(SCc3nc4ccccc4c(=O)[nH]3)o2)cc1	52*	-2	-2	-1	1	-8
O=C(/C=C/c1cccs1)c1cc(Cl)ccc1O	-6	x	6	-1	0	77*
Cc1ccc2nc(NC(=O)C3CCN(C(=O)c4ccc(F)cc4)CC3)sc2c1	-17	x	-5	0	-2	-19
COc1cc(-c2nnc(-c3ccccc3)o2)cc(OC)c1OC	x	-2	4	-5	3	-16
O=C(NC1CCCCC1)C(c1ccc(F)cc1)N(CCCN1CCOCC1)C(=O)c1ccc(CN2CCOCC2)o1 (stereo unspecified)	-1	-3	1	0	0	-11
O=C(Nc1ccc(C2=CN(Cc3ccccc3)CCC2=O)cc1)OCc1ccccc1	-5	-8	-1	-1	1	-10
Nc1c(Cl)cc(N=Nc2ccccc2)cc1Cl	3	+	0	0	-1	-9
CCCNC(=O)c1ccccc1NC(=O)C1=CSCCO1	-4	78*	-1	0	-1	-9
O=C(O)c1ccccc1Sc1ncnc2sc3c(c12)CCC3	2	65*	0	x	-1	-21
Cc1ccc(-c2cc(C(=O)NCC(c3ccccc3)N(C)C)c3ccccc3n2)o1 (stereo unspecified)	9	-5	u	0	0	15
Cc1cc(NCCCOC(C)C)n2c(nc3ccccc32)c1C#N	-2	-2	-1	1	2	-31
Cc1cc(NC(=O)CSc2ccc(-c3nc4cc(C)c(C)cc4[nH]3)cn2)no1	-9	5	44*	0	0	-6
Cc1cc(C)c(NC(=O)CNC(=O)CN(C)Cc2ccc(Br)s2)c(C)c1	-11	-16	1	0	-1	3
CC(C)(C)OC(=O)NCCCCCNC(=O)c1[nH]cnc1C(=O)Nc1cc(Br)ccc1F	-33	x	-1	x	x	x
Cc1ccc(CN2CCN(/N=C/c3ccc(O)c(O)c3)CC2)cc1	0	-2	0	-2	-2	-3
CCOc1cc(N2CCOCC2)c(OCC)cc1NC(=O)CN1CCCC1	1	94*	2	-1	-1	-11
Cn1c(=O)c2c(-c3ccccc3)n(-c3cc(Cl)c([N+](=O)[O-])cc3O)cc2n(C)c1=O	2	x	1	x	x	x
O=C(NCc1c(Cl)cccc1Oc1ccccc1)c1ccccc1	5	-3	-4	0	0	8
CCOC(=O)Cn1c(=O)n(CC(=O)OCC)c2ccccc21	1	-3	1	-3	0	-13
CCSc1ccc(-c2cccc([N+](=O)[O-])c2)nn1	-2	4	1	0	0	48*
CCCNc1nc2ccccc2n2c(C)nnc12	-5	-5	40*	-2	0	0
SMILES	Vif inh	CAL PDZ FP-1	Glyco luc inh	CAL PDZ FP-2	CDK5 p35 inh	PvdQ acylase
COc1ccc(S(=O)(=O)N2CCN(C)CC2)cc1NC(=O)c1ccccc1	-4	-2	-1	-2	-1	-14
CCOC(=O)CSc1nc2cc(C(=O)NCC3CCCO3)ccc2c(=O)n1Cc1ccco1 (stereo unspecified)	-3	-4	0	-1	0	-8
Cc1ccccc1NC(=O)c1nc(S(C)(=O)=O)ncc1Cl	16	86*	-14	10	-1	-21
O=c1oc2ccccc2n1Cc1cccc(C(F)(F)F)c1	0	-3	-3	0	-5	-22
CSc1ccc(S(=O)(=O)NCc2ccc(Cl)cc2Cl)cc1	1	x	-2	-1	1	-1
COc1cc2c3nnc(-c4ccc(F)cc4)c-3cn(Cc3ccc(F)cc3)c2cc1OC	94*	x	-9	1	0	-1
CC(C)(C)OC(=O)N1CCC(NC(=O)c2[nH]cnc2C(=O)Nc2cccc(Cl)c2)CC1	-4	45*	1	0	1	-9
O=C(CN1C(=O)C(=O)N(Cc2ccco2)C1=O)Nc1ccccc1	17	x	2	0	1	-11
O=C(CCc1nnc(COc2ccccc2)o1)NCCc1cccs1	x	-3	3	-2	-1	-9
COc1ccc2c(c1)C(=O)N1[C@H]3c4cc(C)ccc4OC[C@@H]3[C@H](c3ccccc3)[C@]1(C)C(=O)N2	3	-3	24	0	0	11
COc1cccc(-c2nc(N3CCN(C)CC3)c3ccccc3n2)c1O	-9	2	129*	-1	0	3
CC1CCN(Cc2c(C(=O)N/N=C/c3cc(Br)ccc3O)nnn2-c2nonc2N)CC1	53*	-5	-6	-1	0	-10
COc1cc(C(=O)c2ccc3c(c2)OCO3)cc(OC)c1OC	23	-2	14	-1	0	-15
CCOC1=CC(=O)OC(c2ccccc2)C1 (stereo unspecified)	18	5	2	-1	-1	81*
CC1CCC(C(C)C)C(OCC(O)CNC(C)c2ccccc2)C1 (stereo unspecified)	-2	4	-8	0	-1	-3
Fc1ccc(Cn2c(-c3cscn3)nc3ccccc32)c(Cl)c1	-22	-4	0	x	0	9
O=C(COC(=O)C(Cc1ccccc1)NC(=O)c1cccs1)NCc1ccccc1 (stereo unspecified)	59*	0	1	-3	-8	-23
O=C(O)CSc1cc(NS(=O)(=O)c2ccc(Br)cc2)c2ccccc2c1O	1	13	14	42*	18	-9
CCOc1ccc(C(=O)NCC(=O)NC(C)CCc2ccccc2)cc1OCC (stereo unspecified)	1	-2	2	-3	-4	-7
CCCC(=O)N1CCN(c2ccc(NC(=S)NC(=O)c3cccc(C)c3)cc2)CC1	2	75*	-7	-1	-1	24
CCOC(=O)Cc1csc(SCC(=O)Nc2ccc3[nH]c(=O)[nH]c3c2)n1	1	-5	1	0	-2	-8
